The text below walks through data of article PMC4681656 (Organic & biomolecular chemistry, 2016).

The target of experiment [1] is vimentin rod domain (residues 99-411) (Homo sapiens, UniProt P08670). The experiment can be described thus: Vimentin-arylquin binding assay by intrinsic arylquin fluorescence. The conditions noted are these: fluorescence titration.
In the next experiment the target is hERG potassium channel (Homo sapiens, UniProt Q12809). Nature of the experiment: [3H]-dofetilide binding assay with hERG-HEK293 cell membranes. (In general: hERG is a cardiac potassium channel; its block is linked to QT prolongation.)
The test system of experiment [2] is Par-4 secretion from mouse fibroblasts. Type of experiment: cell-based. The conditions noted are these: for fold induction at 0.5 µM: Mus musculus, Fibroblast, 24 h, read-out: Ratio of Par-4 Secretion by Arylquin Relative to Vehicle. The method in brief: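 Cells exposed to test compound for 24 h. Conditioned medium and lysates were analysed by quantitative Western blot for Par-4 and Col1A1, with Col1A1 used to normalise secreted Par-4. Experiments were run in triplicate; data are mean ± standard deviation of at least three experiments, with Student t test.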

“Also recorded” adds a separate entry of the source.

hERG potassium channel, sequence (Q12809 whole entry): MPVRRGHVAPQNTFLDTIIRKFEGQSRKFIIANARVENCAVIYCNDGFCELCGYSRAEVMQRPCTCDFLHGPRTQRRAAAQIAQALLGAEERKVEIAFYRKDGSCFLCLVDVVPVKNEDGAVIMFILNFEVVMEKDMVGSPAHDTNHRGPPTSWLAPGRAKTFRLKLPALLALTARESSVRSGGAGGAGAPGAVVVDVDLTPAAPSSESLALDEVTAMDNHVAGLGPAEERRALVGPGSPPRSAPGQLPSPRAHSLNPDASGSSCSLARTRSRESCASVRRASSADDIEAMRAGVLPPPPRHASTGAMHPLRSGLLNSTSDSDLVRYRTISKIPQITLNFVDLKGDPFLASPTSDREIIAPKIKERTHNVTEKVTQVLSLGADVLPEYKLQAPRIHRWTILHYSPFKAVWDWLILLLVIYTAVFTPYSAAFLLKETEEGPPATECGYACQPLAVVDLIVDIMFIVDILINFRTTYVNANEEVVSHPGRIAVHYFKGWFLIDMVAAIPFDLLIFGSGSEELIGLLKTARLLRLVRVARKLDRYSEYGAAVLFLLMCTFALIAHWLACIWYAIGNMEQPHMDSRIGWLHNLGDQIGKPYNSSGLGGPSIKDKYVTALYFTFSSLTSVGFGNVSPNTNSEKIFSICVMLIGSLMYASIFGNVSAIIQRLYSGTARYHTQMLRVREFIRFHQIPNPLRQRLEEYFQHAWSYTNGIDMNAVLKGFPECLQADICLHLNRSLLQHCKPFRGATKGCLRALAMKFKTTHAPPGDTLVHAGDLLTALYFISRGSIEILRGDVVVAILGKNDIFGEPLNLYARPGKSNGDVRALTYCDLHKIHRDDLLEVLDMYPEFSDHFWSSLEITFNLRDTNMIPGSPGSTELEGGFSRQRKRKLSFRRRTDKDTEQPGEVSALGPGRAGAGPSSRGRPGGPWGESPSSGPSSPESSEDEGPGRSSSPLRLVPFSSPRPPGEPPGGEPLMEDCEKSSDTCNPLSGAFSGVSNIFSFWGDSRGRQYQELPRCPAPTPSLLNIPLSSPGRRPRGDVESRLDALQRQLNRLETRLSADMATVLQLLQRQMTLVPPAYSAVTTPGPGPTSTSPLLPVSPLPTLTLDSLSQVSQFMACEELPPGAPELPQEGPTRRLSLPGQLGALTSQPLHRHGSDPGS
vimentin rod domain (residues 99-411), sequence (P08670 99-411): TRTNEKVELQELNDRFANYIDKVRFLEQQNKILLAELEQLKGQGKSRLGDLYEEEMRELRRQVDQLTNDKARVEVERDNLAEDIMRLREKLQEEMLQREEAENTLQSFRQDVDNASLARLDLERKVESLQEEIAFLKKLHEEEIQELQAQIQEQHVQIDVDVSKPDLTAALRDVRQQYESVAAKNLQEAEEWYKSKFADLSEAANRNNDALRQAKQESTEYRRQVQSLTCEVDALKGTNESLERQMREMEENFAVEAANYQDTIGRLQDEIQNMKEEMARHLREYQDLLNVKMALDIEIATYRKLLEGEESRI

Regarding `CN(C)c1ccc2cc(-c3ccccc3F)c(N)nc2c1` [1a, 3-(2-Fluorophenyl)-N^7,N^7-dimethylquinoline-2,7-diamine], the Stoichiometry at saturation in experiment [1] is 3-4 molecules per monomer of the rod domain.

`CN(C)c1ccc2cc(-c3cccc(F)c3)c(N)nc2c1` [1d, 3-(3-Fluorophenyl)-N^7,N^7-dimethylquinoline-2,7-diamine]: the 50% inhibitory concentration (IC50) (as a rule, the concentration that gives 50% inhibition) at hERG potassium channel is 1.59 ± 0.39 µM.

At hERG potassium channel, `CN(C)c1ccc2cc(-c3ccc(F)cc3)c(N)nc2c1` [1f, 3-(4-Fluorophenyl)-N^7,N^7-dimethylquinoline-2,7-diamine] returned an IC50 of 30.2 ± 10.3 µM. This IC50 is about 19-fold higher than that of the compound before.

Turning to `CN(C)c1ccc2cc(-c3c(F)cccc3Cl)c(N)nc2c1` [1n, 3-(2-Chloro-6-fluorophenyl)-N^7,N^7-dimethylquinoline-2,7-diamine], the fold induction at 0.5 µM in experiment [2] came out at 2.4.

For the compound `CN(C)c1ccc2cc(-c3c(Cl)cccc3Cl)c(N)nc2c1` [1o, 3-(2,6-Dichlorophenyl)-N^7,N^7-dimethylquinoline-2,7-diamine], the fold induction at 0.5 µM in experiment [2] worked out at 2.4.

As to `COc1ccccc1-c1cc2ccc(N(C)C)cc2nc1N` [1r, 3-(2-Methoxyphenyl)-N^7,N^7-dimethylquinoline-2,7-diamine], the fold induction at 0.5 µM in experiment [2] came out at 1.7.

Regarding `CN(C)c1ccc2cc(-c3ccccc3F)c(=O)[nH]c2c1` [compound 2, 7-(N,N-Dimethylamino)-3-(2-fluorophenyl)quinolin-2(1H)-one], the IC50 at hERG potassium channel is over 100 µM. In addition, the fold induction at 0.5 µM in experiment [2] turned out to be 1.1.

Turning to `CN(C)c1ccc2cc3c(nc(N)c4ccccc43)nc2c1` [compound 5, N^9,N^9-Dimethyldibenzo[b,f][1,8]naphthyridine-5,9-diamine], in experiment [2], the “Par-4 secretion activity (in words)” value was “inactive”.

In the case of `CN(C)c1ccc2cc3c(nc2c1)[nH]c(=O)c1ccccc13` [compound 6, 9-(N,N-Dimethylamino)dibenzo[b,f][1,8]naphthyridin-5(6H)-one], in experiment [2], the “Par-4 secretion activity (in words)” value was “inactive”.

`CN(C)c1ccc2cc(-c3ccccc3F)c(=S)[nH]c2c1` [compound 7, 7-(N,N-Dimethylamino)-3-(2-fluorophenyl)quinoline-2(1H)-thione] returned an IC50 on hERG potassium channel of over 100 µM. Further, in experiment [2], the fold induction at 0.5 µM was found to be 1.7.

For the compound `CN(C)c1ccc2cc(-c3ccccc3F)c(N3CCOCC3)nc2c1` [compound 10, 3-(2-Fluorophenyl)-N,N-dimethyl-2-morpholinoquinolin-7-amine], at hERG potassium channel, the IC50 came to 23.3 ± 3.05 µM. The fold induction at 0.5 µM in experiment [2] is 1.8.

Take `CN1CCN(c2nc3cc(N(C)C)ccc3cc2-c2ccccc2F)CC1` [compound 11, 3-(2-Fluorophenyl)-N,N-dimethyl-2-(4-methylpiperazin-1-yl)quinolin-7-amine]: the “Par-4 secretion activity (in words)” value in experiment [2] was “high levels of Par-4 secretion”.

Regarding `Nc1nc2ccccc2cc1-c1ccccc1F` [compound 12, 3-(2-Fluorophenyl)quinolin-2-amine], the IC50 on hERG potassium channel is 14.6 ± 5.82 µM. In experiment [2], the “Par-4 secretion activity (in words)” value is recorded as “high levels of Par-4 secretion” and the fold induction at 0.5 µM was 2.8.

As to `Nc1nc2cccc(F)c2cc1-c1ccccc1F` [compound 13, 5-Fluoro-3-(2-fluorophenyl)quinolin-2-amine], in experiment [2], the “Par-4 secretion activity (in words)” value is given as “equipotent to 1a”.

As to `Nc1nc2ccc(Cl)cc2cc1-c1ccccc1F` [compound 16, 6-Chloro-3-(2-fluorophenyl)quinolin-2-amine], the “Par-4 secretion activity (in words)” value in experiment [2] is “equipotent to 1a”.

In the case of `Nc1nc2cc(Cl)ccc2cc1-c1ccccc1F` [compound 17, 7-Chloro-3-(2-fluorophenyl)quinolin-2-amine], in experiment [1] (arylquin at 1 μM), the “Binding to vimentin rod domain (in words)” value is on record as “did not bind the vimentin rod domain to a measurable extent; also recorded: fluorescence signal did not change in the titration”. Besides, the “Par-4 secretion activity (in words)” value in experiment [2] is listed as “did not induce Par-4 secretion”.
